Series [1] concerns PC-3. Nature of the series: Induction of oxidative stress in human PC3 cells assessed as total GSH levels at 5 uM treated 24 hrs post NAC addition measured after 24 hrs by spectrophotometric analysis (reference value: 3.04 +/- 0.51 microg/mg). The series is classed as functional. An outline of the steps: (§1)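 Cells were pretreated 24 h with 5 mM NAC, then exposed 24 h to test compound at 5 µM. Controls received 0.1% DMSO. Extracts were prepared by sonication and HClO4 precipitation, then neutralized with KOH. Total glutathione was read by DTNB/glutathione reductase/NADPH rate at 412 nm. GSSG was measured after 4-vinylpyridine (0.1%, 1 h, RT) and GSH derived by difference. Values are normalized to protein, triplicates, three independent runs.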

The test system of series [2] is PC-3. Nature of the series: Induction of oxidative stress in human PC3 cells assessed as total GSSG levels at 5 uM treated 24 hrs post NAC addition measured after 24 hrs by spectrophotometric analysis (reference value: 1.11 +/- 0.12 microg/mg). The series is classed as functional. The procedure, abridged:
as §1

Series [3] relates to L929. The series can be described thus: Antiproliferative activity against mouse L929 cells after 72 hrs by MTT assay. The series is classed as cell-based. The note with it: L929, 72 h. The procedure, abridged:
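MTT reduction: cancer lines plated at 0.7×10^5 to 0.3×10^6 cells/well, V79 and L929 fibroblasts at 0.5×10^5 cells/well. Compounds in DMSO (0.1%) were given for 24 h at 0.04–40.92 µM or 72 h at 0.04–8.19 µM. Fresh medium with 0.5 mg/mL MTT was added for 3 h, then formazan was dissolved in DMSO and read at 595 nm as % of control. IC50 came from nonlinear regression with 95% CI. Doxorubicin (0.001–1.06 µM) was the positive control. Triplicate, ≥3 repeats.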
(In general: Tetrazolium assays rely on reduction of a dye to a coloured formazan, in cell work by metabolically active cells.)

The nature of series [4]: Selectivity index, ratio of IC50 for mouse L929 cells to IC50 for human PC3 cells. The series is classed as functional. An outline of the steps:
(§2)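 Selectivity index is the ratio of the IC50 in a non-cancer murine line (V79 or L929) to the IC50 in the cancer line. […] MTT was 0.5 mg/mL for 3 h, formazan dissolved in DMSO and read at 595 nm as % of control. IC50s were derived by nonlinear regression; triplicate, at least three repeats.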

Series [5] is described as follows: Selective index, ratio of IC50 for mouse L929 cells to IC50 for human MDA-MB-435 cells. An outline of the steps: as §2
A short description of series [6]: Selective index, ratio of IC50 for chinese hamster V79 cells to IC50 for human SF295 cells. The procedure, abridged:
as §2

The subject of series [7] is SF-295. The series can be described thus: Induction of lipid peroxidation in human SF295 cells assessed as increase in MDA levels at 2.5 to 10 uM treated 24 hrs post NAC addition measured after 24 hrs by TBARS assay. The series is classed as functional, cell-based. The procedure, abridged:
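TBARS: cells were exposed 24 h, with or without 24 h prior 5 mM NAC, and lysed in Tris-HCl. Lysate was heated with TCA/0.25 M HCl and 6.7 mg/mL TBA for 15 min at 100 °C, centrifuged, and read at 532 nm. Hydrolyzed tetramethoxypropane served as standard, with values normalized to protein. H2O2 (10 µM) was the positive control. Three independent experiments in triplicate; ANOVA/Tukey.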

The test system of series [8] is PC-3. The series can be described thus: Induction of oxidative stress in human PC3 cells assessed as total intracellular thiol levels at 5 uM after 24 hrs by spectrophotometric analysis (reference value: 4.23 +/- 0.75 microg/mg). The class given is functional.
The subject of series [9] is PC-3. Nature of the series: Induction of oxidative stress in human PC3 cells assessed as total GSSG levels at 5 uM after 24 hrs by spectrophotometric analysis (reference value: 1.11 +/- 0.12 microg/mg). The series is classed as functional.
The subject of series [10] is PC-3. The series can be described thus: Induction of oxidative stress in human PC3 cells assessed as GSH to GSSG ratio at 5 uM after 24 hrs by spectrophotometric analysis (reference value: 2.69 +/- 0.21 microg/mg). The class given is functional.
The subject of series [11] is SF-295. The series can be described thus: Induction of oxidative stress in human SF295 cells assessed as total GSH levels at 5 uM treated 24 hrs post NAC addition measured after 24 hrs by spectrophotometric analysis (reference value: 3.16 +/- 0.21 microg/mg). The series is classed as functional. An outline of the steps:
as §1

Series [12] concerns SF-295. Nature of the series: Induction of oxidative stress in human SF295 cells assessed as GSH to GSSG ratio at 5 uM treated 24 hrs post NAC addition measured after 24 hrs by spectrophotometric analysis (reference value: 2.34 +/- 0.56 microg/mg). The series is classed as functional. The procedure, abridged: as §1
Series [13] has as its system HCT-116. Nature of the series: Induction of oxidative stress in human HCT116 cells assessed as total GSH levels at 5 uM treated 24 hrs post NAC addition measured after 24 hrs by spectrophotometric analysis (reference value: 3.74 +/- 0.55 microg/mg). The class given is functional.
Series [14] deals with HCT-116. The series can be described thus: Induction of oxidative stress in human HCT116 cells assessed as total GSSG levels at 5 uM after 24 hrs by spectrophotometric analysis (reference value: 1.19 +/- 0.37 microg/mg). The class given is functional.
The subject of series [15] is HCT-116. Nature of the series: Induction of oxidative stress in human HCT116 cells assessed as total GSSG levels at 5 uM treated 24 hrs post NAC addition measured after 24 hrs by spectrophotometric analysis (reference value: 1.19 +/- 0.37 microg/mg). The series is classed as functional.
The test system of series [16] is HCT-116. The series can be described thus: Induction of oxidative stress in human HCT116 cells assessed as GSH to GSSG ratio at 5 uM treated 24 hrs post NAC addition measured after 24 hrs by spectrophotometric analysis (reference value: 3.09 +/- 0.33 microg/mg). The class given is functional.
Series [17] deals with L929. Nature of the series: Induction of oxidative stress in mouse L929 cells assessed as total GSH levels at 5 uM after 24 hrs by spectrophotometric analysis (reference value: 3.76 +/- 0.51 microg/mg). The series is classed as cell-based. The note with it: l929, 24 h.
Series [18] has as its system L929. Nature of the series: Induction of oxidative stress in mouse L929 cells assessed as total GSH levels at 5 uM treated 24 hrs post NAC addition measured after 24 hrs by spectrophotometric analysis (reference value: 3.76 +/- 0.51 microg/mg). The class given is cell-based. The following applies: l929, 24 h.
Series [19] deals with L929. Nature of the series: Induction of oxidative stress in mouse L929 cells assessed as GSH to GSSG ratio at 5 uM after 24 hrs by spectrophotometric analysis (reference value: 3.55 +/- 0.51 microg/mg). The note with it: l929, 24 h. The series is classed as cell-based.
Series [20] relates to L929. The series can be described thus: Induction of oxidative stress in mouse L929 cells assessed as GSH to GSSG ratio at 5 uM treated 24 hrs post NAC addition measured after 24 hrs by spectrophotometric analysis (reference value: 3.55 +/- 0.51 microg/mg). The class given is cell-based. The note with it: l929, 24 h. An outline of the steps:
as §1

Series [21] has as its system L929. The series can be described thus: Geno-toxicity in mouse L929 cells assessed as induction of DNA damage at 2.5 to 10 uM after 24 hrs in absence of NAC by alkaline comet assay. The class given is cell-based. The note with it: l929, 24 h. An outline of the steps: (§3)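 Alkaline comet assay after 24 h at 2.5, 5 and 10 µM, with or without 24 h pretreatment with 5 mM NAC. Cells were trypsinized and embedded in 0.75% low-melting agarose, then lysed at pH 10, 4 °C, ≥1 h. DNA was unwound 20 min at pH >13 and electrophoresed 20 min at 25 V, 300 mA (0.86 V/cm), then stained with ethidium bromide. 100 cells (2 slides) were scored in classes 0–4 for a damage index. Mean ± SEM, three independent experiments in triplicate.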

Series [22] has as its system PC-3. The series can be described thus: Geno-toxicity in human PC3 cells assessed as induction of DNA damage at 2.5 to 10 uM treated 24 hrs post NAC addition measured after 24 hrs by alkaline comet assay. The class given is functional, cell-based. An outline of the steps:
as §3

Series [23] deals with SF-295. The series can be described thus: Geno-toxicity in human SF295 cells assessed as induction of DNA damage at 2.5 to 10 uM treated 24 hrs post NAC addition measured after 24 hrs by alkaline comet assay. The series is classed as functional, cell-based. The procedure, abridged:
as §3

Calls of active or inactive are those of the source. The rule behind the calls is not given here.

Turning to `CC1(C)OC2=C(C(=O)C(=O)c3ccccc32)C1n1cc(CNC2=[N+]3C(=C(c4ccccc4)c4ccc(Cl)n4[B-]3(F)F)C=C2)nn1` (stereo not drawn), the Activity in the series with PC-3 [1] turned out to be 3.13 µg/mg; in the series on PC-3 [2], 1.07 µg/mg; in the series with PC-3 [8], 3.53 µg/mg; in the series on PC-3 [9] it was 2.16 µg/mg; with PC-3 [10] it was 0.37 µg/mg; in the series on SF-295 [11] it was 3.47 µg/mg. For the same compound, the Activity in the series with SF-295 [12] is 2.82 µg/mg; in the series on HCT-116 [13] it was 3.71 µg/mg; in the series on HCT-116 [14], 2.01 µg/mg; with HCT-116 [15] it was 1.38 µg/mg; with HCT-116 [16], 2.63 µg/mg; with L929 [17] it was 1.15 µg/mg. Besides, the Activity with L929 [18] is 3.89 µg/mg; in the series on L929 [19] it was 0.33; in the series on L929 [20], 3.08 µg/mg; with L929 [21], “Toxic”. Moreover, the IC50 – broadly, the concentration needed to halve the response being measured – in the series on L929 [3] amounted to 920 nM. Also, the Ratio IC50 was determined as 2.4 in series [4], 1.1 in [5] and 2.3 in series [6]. Besides, the outcome in the series with SF-295 [7] was inactive. The result in the series with PC-3 [22] and in the series with SF-295 [23] was Active.

(Values after ChEMBL document CHEMBL4043182, “On the synthesis of quinone-based BODIPY hybrids: New insights on antitumor activity and mechanism of action in cancer cells” (Bioorg Med Chem Lett, 2017).)
